Source: ChEMBL document CHEMBL1141957, “Screening of electrophilic compounds yields an aziridinyl peptide as new active-site directed SARS-CoV main protease inhibitor” (Bioorg Med Chem Lett, 2005)
pKi: −log10 of the molar value.

Biological target: Replicase polyprotein 1a (Severe acute respiratory syndrome-related coronavirus) (UniProt P0C6U8)
Assay: Inhibition of Mpro in SARS-CoV at 100 uM in FRET-based assay
In short: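 Fluorimetric read-out: SARS-CoV Mpro cleavage of a FRET-pair-labeled peptide substrate. Percent inhibition reported as the mean of at least 2 independent assays.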

SMILES	inhibition
COC(=O)CN1CC1C(=O)OC (stereo unspecified)	30%
COC(=O)C1CN1[C@H](C(=O)OCc1ccccc1)C(C)C (stereo partly specified)	20%
CC[C@H](C)[C@@H](C(=O)OCc1ccccc1)N1CC1C(=O)OC (stereo partly specified)	30%
C[C@H]1[C@@H](C(=O)N[C@@H](Cc2ccccc2)C(=O)OCc2ccccc2)N1Cc1ccccc1 (stereo partly specified)	24%
O=C(N[C@@H](Cc1ccccc1)C(=O)OCc1ccccc1)C1C(c2ccccc2)N1Cc1ccccc1 (stereo partly specified)	30%
CCOC(=O)C1OC1C(=O)N[C@@H](Cc1ccccc1)C(=O)OCc1ccccc1 (stereo partly specified)	22%
C[C@H]1O[C@H]1C(=O)N[C@@H](Cc1ccccc1)C(=O)OCc1ccccc1	15%
COC(=O)C1CN1[C@H](C(=O)OC)C(C)C (stereo partly specified)	30%
COC(=O)C1CN1[C@@H](C)C(=O)OC (stereo partly specified)	39%
COC(=O)C1CN1[C@@H](CC(=O)OCc1ccccc1)C(=O)OCc1ccccc1 (stereo partly specified)	28%
CCOC(=O)[C@H]1[C@H](C(=O)OCC)N1C(=O)[C@@H]1CCCN1C(=O)[C@H](CC(C)C)NC(=O)OC(C)(C)C	16%
CCOC(=O)[C@H]1[C@H](C(=O)OCC)N1C(=O)[C@@H](NC(=O)OC(C)(C)C)C(C(C)C)N1CCC1 (stereo partly specified)	16%
COC(=O)C1CN1CCCC[C@H](NC(=O)OCc1ccccc1)C(=O)OC (stereo partly specified)	48%
COC(=O)C1CN1[C@@H](CCSC)C(=O)OC (stereo partly specified)	28%
COC(=O)C1CN1CC(=O)OCc1ccccc1 (stereo unspecified)	26%
C[C@@H]1O[C@@H]1C(=O)N[C@@H](Cc1ccccc1)C(=O)OCc1ccccc1	28%
CCOC(=O)[C@H]1N[C@@H]1C(=O)NCC(=O)NCC(=O)OCc1ccccc1	54%
CC(C)[C@H](NC(=O)C1C(c2ccccc2)N1Cc1ccccc1)C(=O)OCc1ccccc1 (stereo partly specified)	22%
CC(C)(C)OC(=O)N[C@H](C(=O)N1[C@H](C(=O)OCc2ccccc2)[C@H]1C(=O)OCc1ccccc1)N1CCCCC1	29%
COC(=O)C1CN1[C@@H](CC(C)C)C(=O)OCc1ccccc1 (stereo partly specified)	34%
CC1C(C(=O)N[C@@H](Cc2ccccc2)C(=O)OCc2ccccc2)N1Cc1ccccc1 (stereo partly specified)	34%
CC(C)[C@H](NC(=O)[C@@H]1O[C@@H]1C)C(=O)OCc1ccccc1	10%

Biological target: Replicase polyprotein 1a (Severe acute respiratory syndrome-related coronavirus) (UniProt P0C6U8)
Assay: Inhibition of Mpro in SARS-CoV at 100 uM in HPLC assay

SMILES	inhibition
CCOC(=O)[C@H]1N[C@@H]1C(=O)NCC(=O)NCC(=O)OCc1ccccc1	75%

Biological target: Procathepsin L (Homo sapiens, UniProt P07711)
Assay: Inhibitory activity against cathepsin L

Sequence of Procathepsin L (P07711 whole entry): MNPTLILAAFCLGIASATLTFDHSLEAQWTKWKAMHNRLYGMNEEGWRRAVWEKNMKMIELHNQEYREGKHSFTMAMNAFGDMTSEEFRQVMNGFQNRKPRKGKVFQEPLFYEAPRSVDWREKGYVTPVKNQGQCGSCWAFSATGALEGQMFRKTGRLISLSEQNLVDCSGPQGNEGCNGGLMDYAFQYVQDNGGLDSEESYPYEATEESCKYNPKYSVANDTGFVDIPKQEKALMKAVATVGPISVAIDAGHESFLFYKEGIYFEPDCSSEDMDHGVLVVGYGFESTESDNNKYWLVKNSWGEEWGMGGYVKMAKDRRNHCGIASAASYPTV

SMILES	pKi
CCOC(=O)[C@H]1[C@H](C(=O)OCC)N1C(=O)[C@@H](NC(=O)OC(C)(C)C)C(C(C)C)N1CCC1 (stereo partly specified)	5.32
CC(C)(C)OC(=O)N[C@H](C(=O)N1[C@H](C(=O)OCc2ccccc2)[C@H]1C(=O)OCc1ccccc1)N1CCCCC1	5.19

Biological target: Replicase polyprotein 1a (Severe acute respiratory syndrome-related coronavirus) (UniProt P0C6U8)
Assay: Inhibition of Mpro in SARS-CoV at 100uM

SMILES	inhibition
CCOC(=O)C1C(C)N1Cc1ccccc1 (stereo unspecified)	< 10%
COC(=O)C1(C(=O)OC)C(C)N1C(=O)OC(C)(C)C (stereo unspecified)	< 10%
COC(=O)[C@H]1O[C@H]1C(=O)OC	< 10%
COC(=O)CN1CC1C(=O)N[C@@H](Cc1ccccc1)C(=O)OC (stereo partly specified)	< 10%
C[C@@H]1O[C@@H]1C(=O)N[C@H](Cc1ccccc1)C(=O)O	< 10%
CCOC(=O)[C@H]1N[C@@H]1C(=O)N[C@H](C(=O)OCc1ccccc1)[C@@H](C)CC	< 10%
CCOC(=O)[C@H]1N[C@H]1C(=O)OCC	< 10%
C[C@H]1O[C@H]1C(=O)N[C@@H](Cc1ccccc1)C(=O)O	< 10%
CCOC(=O)N1C(C)C1(C(=O)OC)C(=O)OC (stereo unspecified)	< 10%
CC(C)C[C@@H]1O[C@@H]1[C@H](Cc1ccccc1)NC(=O)OC(C)(C)C	< 10%
C[C@H]1O[C@H]1C(=O)O	< 10%
COC(=O)[C@H]1N[C@H]1C(=O)OC	< 10%
COC(=O)C1(C(=O)OC)NC1C (stereo unspecified)	< 10%
COC(=O)C1C(c2ccccc2)N1Cc1ccccc1 (stereo unspecified)	< 10%
C[C@H]1O[C@H]1C(=O)N[C@H](Cc1ccccc1)C(=O)OCc1ccccc1	< 10%
C[C@@H]1O[C@@H]1C(=O)N[C@H](Cc1ccccc1)C(=O)OCc1ccccc1	< 10%
